According to PMC5568793 (Science translational medicine, 2017):

What was measured:
[1] = molecular target: T1, type I collagen (Mus musculus, UniProt P11087+Q01149); assay: PET lung signal in low dose bleomycin vascular leak; format: in vivo; conditions: day 14, 50-80 min after injection
Procedure, shortened: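 Male C57Bl/6 mice received intratracheal low-dose bleomycin (0.1 U/kg) and/or FTY720 (1 mg/kg i.p. thrice weekly), with 1E6 (1 mg/kg i.p. thrice weekly) where stated, all from day 0. On day 14, under isoflurane, 68Ga probe was given as an i.v. femoral bolus. Static PET ran for 30 min starting 50 min post-injection, with CT. MLEM reconstruction was used; lung VOIs of about 65 mm3 were read as decay-corrected %ID/cc.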

[2] = molecular target: T1, type I collagen; assay: Lung uptake of probe in bleomycin mouse model of pulmonary fibrosis; format: in vivo
Procedure, shortened: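 Male C57BL/6 mice (10 weeks, 20–28 g) received transtracheal bleomycin at 2.5 U/kg in 50 μL PBS through a cervical incision; sham mice were controls. On day 14, 68Ga probe was given as an i.v. bolus via femoral vein catheter under isoflurane. Dynamic PET-CT ran for 120 min, read as decay-corrected lung VOI %ID/cc. Mice were killed 150 min post-injection and organs weighed and gamma-counted.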

[3] = molecular target: T1, type I collagen; assay: Ex vivo lung uptake in low dose bleomycin vascular leak; conditions: day 14, 2.5 h post injection
Procedure, shortened: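 Male C57Bl/6 mice, 7–8 weeks old, received a single intratracheal bleomycin dose of 0.1 U/kg in saline, with or without FTY720 at 1 mg/kg i.p. three times weekly. 3G9 or isotype 1E6 antibody was given at 1 mg/kg i.p. three times weekly. All dosing started on day 0. On day 14, 68Ga probe was given as an i.v. femoral bolus under isoflurane. Mice were killed 150 min post-injection; the left lung was weighed and gamma-counted.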

[4] = mouse, in vivo, iv

T1 sequence (P11087 152-1207 limits assumed): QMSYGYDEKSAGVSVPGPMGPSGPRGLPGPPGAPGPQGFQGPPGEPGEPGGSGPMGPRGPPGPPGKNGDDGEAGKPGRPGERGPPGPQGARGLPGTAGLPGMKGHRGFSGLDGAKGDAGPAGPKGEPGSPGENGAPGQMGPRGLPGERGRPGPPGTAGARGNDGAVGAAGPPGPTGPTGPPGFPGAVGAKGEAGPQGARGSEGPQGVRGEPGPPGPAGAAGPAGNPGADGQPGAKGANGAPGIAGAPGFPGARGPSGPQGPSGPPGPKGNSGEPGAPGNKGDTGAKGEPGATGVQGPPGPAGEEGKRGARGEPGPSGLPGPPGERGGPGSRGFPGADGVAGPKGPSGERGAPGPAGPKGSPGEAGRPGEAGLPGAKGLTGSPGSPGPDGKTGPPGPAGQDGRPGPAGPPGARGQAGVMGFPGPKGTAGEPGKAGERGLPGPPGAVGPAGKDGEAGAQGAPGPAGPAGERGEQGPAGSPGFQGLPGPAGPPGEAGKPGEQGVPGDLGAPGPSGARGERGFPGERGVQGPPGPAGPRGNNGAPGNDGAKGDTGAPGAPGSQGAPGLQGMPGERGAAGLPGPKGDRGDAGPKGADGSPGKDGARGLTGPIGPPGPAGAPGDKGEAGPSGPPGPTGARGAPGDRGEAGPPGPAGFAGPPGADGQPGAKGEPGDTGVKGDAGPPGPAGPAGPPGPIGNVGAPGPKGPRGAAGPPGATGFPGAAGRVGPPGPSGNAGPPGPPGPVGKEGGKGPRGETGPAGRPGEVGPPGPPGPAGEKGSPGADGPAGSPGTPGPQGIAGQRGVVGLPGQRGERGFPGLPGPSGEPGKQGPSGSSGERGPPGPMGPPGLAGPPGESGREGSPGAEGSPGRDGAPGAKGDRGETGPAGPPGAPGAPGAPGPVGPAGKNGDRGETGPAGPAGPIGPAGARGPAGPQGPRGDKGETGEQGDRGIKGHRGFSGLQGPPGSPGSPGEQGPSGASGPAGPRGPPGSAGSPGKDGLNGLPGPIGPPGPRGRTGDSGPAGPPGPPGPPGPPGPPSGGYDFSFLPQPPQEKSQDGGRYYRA
T1 sequence (Q01149 86-1125 limits assumed): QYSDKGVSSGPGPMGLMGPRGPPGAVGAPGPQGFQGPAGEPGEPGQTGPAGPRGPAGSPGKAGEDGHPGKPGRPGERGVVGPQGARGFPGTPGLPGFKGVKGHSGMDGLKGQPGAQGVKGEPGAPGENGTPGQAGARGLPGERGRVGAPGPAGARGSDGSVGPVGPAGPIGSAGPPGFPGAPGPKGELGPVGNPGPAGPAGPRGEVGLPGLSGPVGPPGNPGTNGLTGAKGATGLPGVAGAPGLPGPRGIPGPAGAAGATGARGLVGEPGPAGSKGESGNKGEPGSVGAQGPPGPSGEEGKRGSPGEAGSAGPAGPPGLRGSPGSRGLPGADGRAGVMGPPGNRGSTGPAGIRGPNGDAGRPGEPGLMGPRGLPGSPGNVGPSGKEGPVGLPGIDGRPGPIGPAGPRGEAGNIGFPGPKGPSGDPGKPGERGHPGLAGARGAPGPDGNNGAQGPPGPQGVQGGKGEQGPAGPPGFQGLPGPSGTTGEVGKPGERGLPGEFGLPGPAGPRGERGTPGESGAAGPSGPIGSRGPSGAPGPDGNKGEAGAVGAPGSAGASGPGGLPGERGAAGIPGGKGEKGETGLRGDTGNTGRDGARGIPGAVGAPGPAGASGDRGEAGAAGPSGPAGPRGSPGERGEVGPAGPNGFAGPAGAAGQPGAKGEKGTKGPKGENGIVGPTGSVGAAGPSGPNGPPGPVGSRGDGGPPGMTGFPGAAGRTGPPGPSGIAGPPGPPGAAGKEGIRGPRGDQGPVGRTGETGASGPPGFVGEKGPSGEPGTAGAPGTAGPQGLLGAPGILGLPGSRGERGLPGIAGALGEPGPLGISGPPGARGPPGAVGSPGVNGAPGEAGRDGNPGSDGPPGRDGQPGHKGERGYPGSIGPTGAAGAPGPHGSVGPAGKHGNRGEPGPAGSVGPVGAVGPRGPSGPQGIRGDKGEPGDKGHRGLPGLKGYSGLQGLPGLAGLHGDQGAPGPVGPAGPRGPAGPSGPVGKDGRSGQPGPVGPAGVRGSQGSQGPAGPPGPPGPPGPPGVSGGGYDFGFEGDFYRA

PET lung signal ([1]; FTY mice (FTY720 only), n=6): 1.5 ± 0.1 %ID/cc
PET lung signal ([1]; LDB mice (low dose BM only), n=4): 1.7 ± 0.1 %ID/cc
PET lung signal ([1]; LDBVL+1E6 mice (irrelevant antibody), n=11): 3.0 ± 0.2 %ID/cc
PET lung signal ([1]; LDBVL+3G9 mice (anti-αvβ6 antibody), n=11): 1.9 ± 0.2 %ID/cc
ex vivo lung uptake, BM-mice day 14 relative to sham animals ([2]; BM day 14 (n=7) vs sham (n=11)): 5 fold
probe uptake in fibrotic mouse lungs compared to control lungs ([2]; discussion statement, mouse models of pulmonary fibrosis): 6 fold
ex vivo lung uptake, LDBVL group relative to FTY group [3]: five times more uptake
ex vivo lung uptake, LDBVL group relative to LDB group [3]: three times more
ex vivo lung uptake, LDBVL+1E6 group relative to 3G9-treated group [3]: six times higher uptake
ex vivo lung uptake, LDBVL+1E6 group relative to LDBVL+3G9 group [3]: three times more uptake
SMILES: CC(C)C[C@H](NC(=O)[C@@H]1CSSC[C@H](NC(=O)[C@H](Cc2c[nH]cn2)NC(=O)[C@H](Cc2c[nH]c3ccccc23)NC(=O)[C@H](CCCCNC(=O)CNC(=O)CCC(C(=O)O)N2CCN(CC(=O)O)CCN(CC(=O)O)CC2)NC(=O)CCC(C(=O)O)N2CCN(CC(=O)O)CCN(CC(=O)O)CC2)C(=O)N[C@@H]([C@@H](C)O)C(=O)N[C@@H]([C@@H](C)O)C(=O)N[C@@H](CCCCNC(=O)CNC(=O)CCC(C(=O)O)N2CCN(CC(=O)O)CCN(CC(=O)O)CC2)C(=O)N[C@@H](Cc2ccccc2)C(=O)N2CCC[C@H]2C(=O)N[C@@H](Cc2c[nH]cn2)C(=O)N[C@@H](Cc2c[nH]cn2)C(=O)N[C@@H](Cc2ccc(O)cc2)C(=O)N1)C(=O)N[C@@H](Cc1ccc(O)cc1)C(=O)N[C@@H](Cc1ccc(-c2ccccc2)cc1)C(N)=O (some centres unmarked) [^68Ga-CBP8, metal not drawn]
blood half-life [4]: 32.9 ± 4.5 min
